hIAP inh – blocks human intestinal alkaline phosphatase; P09923; purified IAP, CDP-Star luminescence, 30 min; inhibition, % at 10 µM; hit rate 0.12% among 330,000;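 active means inhibition reaching a set limit with compound at 10 µM in the primary screen, cut at about 35% in these data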;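 further: plate controls were DMSO wells with enzyme for no effect and no-enzyme buffer wells for full effect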
Target sequence (P09923 whole entry, looked up): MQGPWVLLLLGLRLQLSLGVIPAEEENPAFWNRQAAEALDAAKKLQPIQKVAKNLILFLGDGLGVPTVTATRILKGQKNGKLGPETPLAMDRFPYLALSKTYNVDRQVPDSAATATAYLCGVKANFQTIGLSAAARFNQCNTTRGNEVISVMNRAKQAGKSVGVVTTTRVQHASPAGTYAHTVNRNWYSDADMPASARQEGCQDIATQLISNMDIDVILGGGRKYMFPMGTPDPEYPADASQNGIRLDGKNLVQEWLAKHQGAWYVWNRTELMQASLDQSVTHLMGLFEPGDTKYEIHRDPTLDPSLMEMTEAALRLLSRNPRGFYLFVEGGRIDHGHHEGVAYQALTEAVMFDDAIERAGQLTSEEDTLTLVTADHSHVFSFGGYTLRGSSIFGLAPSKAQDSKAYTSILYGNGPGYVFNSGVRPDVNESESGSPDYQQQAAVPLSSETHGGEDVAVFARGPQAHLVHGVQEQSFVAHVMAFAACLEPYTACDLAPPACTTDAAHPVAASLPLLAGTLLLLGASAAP
bIAP activator – intestinal alkaline phosphatase (bovine) activation. purified bovine IAP, CDP-star luminescence, 30 min; stronger effect = higher value; fold of DMSO-control signal, blank-subtracted. activation factor at 20 µM. hit rate 0.17% among 200,000;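 active means activation factor of 2 or more at 20 µM, a signal rise over negative controls twice the positive control's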
hIAP activ – human IAP activation | purified human IAP, CDP-Star luminescence, 30 min; stronger effect = higher value; 1 = vehicle-only enzyme, 0 = enzyme-free background | activation factor at 10 µM | P09923 | hit rate 0.16% among 330,000;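 active means activation factor of the enzyme at least 2-fold when tested at 20 µM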
bIAP inhibitor – blocks bovine intestinal alkaline phosphatase activity. 190,000 tested, under 10 active. purified bovine IAP, CDP-star luminescence, 30 min. inhibition, % at 20 µM;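 active means over 50% inhibition of intestinal alkaline phosphatase at 20 µM in the single-dose screen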
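System: Purified bovine intestinal alkaline phosphatase (IAP) enzyme | Input: IAP diluted 1/65,000,000 in the well | Also added: CDP-star chemiluminescent phosphatase substrate, 30 µM final | Dosing: 20 µM single dose | Times: Enzyme reaction for 30 min at room temperature | Detection: Luminescence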
mIAP inh – mouse IAP inhibition; purified mouse IAP, CDP-Star luminescence, 30 min; inhibition, % at 10 µM; hit rate 0.2% among 330,000;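 active means inhibition of at least 40% at 10 µM in the primary screen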;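 further: plate controls were DMSO with enzyme for no effect and no enzyme wells for full effect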
mIAP act – mouse IAP activation. muIAP, CDP-Star luminescence, 30 min; stronger effect = higher value; 1 = vehicle-only enzyme signal, 0 = enzyme-free wells. AID 2805. hit rate 0.24% among 330,000. activation factor at 10 µM;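 active means activation factor of at least 2 at 20 µM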
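System: mouse IAP enzyme. Reagent: CDP-Star chemiluminescent phosphatase substrate. Benchmarks: DMSO wells, no-enzyme wells. Times: 30 min enzyme-substrate-compound incubation at room temperature. Detection: luminescence from enzymatic CDP-Star hydrolysis. Doses: test compounds delivered from DMSO solution.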
The depositor's hits bear a star; i = inactive; . = no result shown. Most compounds without a hit are left out; they make up all but 0.77% or so of the library.

SMILES	hIAP inh	bIAP activator	hIAP activ	bIAP inhibitor	mIAP inh	mIAP act
COc1ccc(OC)c(NC(=S)NCCCN2CCOCC2)c1	1	2.4*	0.99	-140	-9	1.1
C[C@H](CO)N1C[C@H](C)[C@@H](CN(C)S(=O)(=O)c2ccc(F)cc2)Oc2ccc(NC(=O)Nc3ccccc3)cc2C1=O	4	.	0.96	.	-144	2.4*
CC(=O)Nc1ccc(S(=O)(=O)Nc2nc3ccccc3nc2Nc2cccc(O)c2)cc1	-12	.	1.1	.	9	0.91
COc1ccc(NC(=O)Nc2ccc3c(c2)C(=O)N([C@H](C)CO)C[C@H](C)[C@@H](CN(C)C(=O)Nc2ccc(C(F)(F)F)cc2)O3)cc1	-12	.	1.1	.	-111	2.1*
O=C(COC(=O)c1ccccn1)Nc1nc(-c2cccc([N+](=O)[O-])c2)cs1	-3	.	1	.	11	0.89
C[C@H](CO)N1C[C@H](C)[C@@H](CN(C)S(=O)(=O)c2ccccc2)Oc2ccc(NC(=O)Nc3ccc4c(c3)OCO4)cc2C1=O	-2	.	1	.	-159	2.6*
Fc1ccc(CNC(=S)Nc2cccc(C(F)(F)F)c2)cc1	-18	1	1.2	2	-162	2.6*
Cc1ccc(NC(=O)Nc2ccc(F)c(Cl)c2)cc1	-14	0.7	1.1	31	-188	2.9*
Cc1cccc(NC(=S)NNC(=O)Cc2ccccc2)c1	-4	1	1	4	21	0.79
COc1cc(/C=C2\SC(=S)N(Nc3ccccc3)C2=O)cc(OC)c1OC	5	0.9	0.95	7	40*	0.6
O=C(NN=Cc1ccc(F)cc1)c1ccccc1NS(=O)(=O)c1cccs1	-6	.	1.1	.	0	1
CC(C)(C)OC(=O)N1CCC(NC(=O)c2[nH]cnc2C(=O)Nc2ccc(Cl)cc2)CC1	-65	.	1.6	.	3	0.97
CCOc1ccccc1/C=C(\C#N)C(=O)NC1CC1	-11	.	1.1	.	-8	1.1
C/C=C/c1ccc(OCC(=O)OCc2csc(Nc3ccc(C)cc3)n2)c(OC)c1	-3	1.3	1	-31	14	0.86
O=C(CSc1nccn1-c1ccc(Cl)cc1)N1CCCc2ccccc21	1	0.9	0.99	6	6	0.94
CNc1nc2c(c(=O)[nH]c(=O)n2C)n1CCCc1ccccc1	-6	.	1.1	.	4	0.96
CCN1/C(=C\C=C2\C(=O)N(C)C(=S)N2C)Sc2ccccc21	37*	0.6	0.63	35	15	0.85
COc1ccc(-c2nnn(CC(=O)N(Cc3cccs3)C(C)C(=O)NC3CCCC3)n2)cc1OC (centres undefined)	6	1.3	0.94	-25	-7	1.1
CC(=O)Nc1nc(-c2cccc3ccccc23)cs1	-14	.	1.1	.	7	0.93
Cn1c(C(O)c2ccc3c(c2)OCO3)nc2ccccc21 (centres undefined)	-36	1.3	1.4	-32	12	0.88
COCc1cc(C)nc(SCC(=O)Nc2ccc(N3CCOCC3)cc2)c1C#N	-4	.	1	.	0	1
CCN(CCNC(=O)C1CCN(Cc2nc(-c3cccc(Cl)c3)oc2C)CC1)c1ccccc1	10	2.9*	0.9	-187	-39	1.4
COc1ccc(Cl)cc1NC(=O)CN1CCC(n2nnc3cc(C)ccc32)CC1	9	5.3*	0.91	-435	-15	1.2
CCOc1ccc2nc(NCCNC(=O)Nc3cccc(C)c3)c(C#N)cc2c1	12	1.8	0.88	-79	-115	2.2*
Cc1c(/C=N/NC(=O)CNc2ccccc2)c2ccccn2c1C(=O)c1ccc(Cl)cc1	12	10*	0.88	i	18	0.82
SMILES	hIAP inh	bIAP activator	hIAP activ	bIAP inhibitor	mIAP inh	mIAP act
Cc1ccc(NC(=O)Nc2c(C)n(C)n(-c3ccccc3)c2=O)cc1	10	.	0.9	.	2	0.98
Cc1ccc(NC(=O)COc2ccccc2CNC(C)(C)CC(C)(C)C)cc1	11	30*	0.89	i	-58	1.6
CCOC(=O)c1ccc(NC(=O)NC2CC3CCC(C2)N3Cc2nnnn2Cc2ccco2)cc1 (centres undefined)	-53	1.3	1.5	-27	-124	2.2*
CC(C)(C)NC(=O)C(c1ccc(F)cc1)N(CCc1ccccc1)C(=O)c1ccn[nH]1 (centres undefined)	-85	2*	1.9	-100	-6	1.1
Fc1ccc(N2N=C(c3cccs3)CC2c2ccccc2)cc1 (centres undefined)	-1	1.3	1	-34	-80	1.8
COc1cccc(NC(=O)Cc2nnc(SCC(=O)NC3CCCCC3)n2C)c1	-13	.	1.1	.	3	0.97
CCOc1ccc(C2NC(=O)NC(C)=C2C(=O)OCc2ccccc2)cc1 (centres undefined)	2	.	0.98	.	-2	1
Cc1cc(C2N=C(N)Nc3nc4ccccc4n32)c(C)n1-c1ccccc1Cl (centres undefined)	20	4.1*	0.81	-312	-96	2
COc1ccc(C[C@H]2CN3C(=NC[C@@H]3Cc3ccccc3)N2C[C@H](C)NC(=O)CCC2CCCCC2)cc1	7	.	0.93	.	7	0.93
COc1ccc(Cc2nc3ccc(C(=O)NCc4ncc(C)[nH]4)cc3o2)cc1OC	6	.	0.94	.	50*	0.5
COc1cccc(CN2CCC(n3nccc3NC(=O)CCCc3ccccc3)CC2)c1O	-63	.	1.6	.	-38	1.4
Cc1ccc(C2(C)NC(=O)N(CC(=O)c3ccc(Cl)s3)C2=O)cc1 (centres undefined)	-6	2*	1.1	-97	15	0.85
S=C(NCc1ccccc1)NCc1cccc(CNC(=S)NCc2ccccc2)c1	6	0.9	0.94	6	-140	2.4*
CC(OC(=O)c1ccc2c(c1)OCCO2)C(=O)NC1CCCCC1C (centres undefined)	10	.	0.9	.	-2	1
Cc1ccc(C(C)C)c(OCCNC(=S)Nc2cccc3ccccc23)c1	-4	0.5	1	46	-130	2.3*
CC(C)c1ccc(C(C)NC(=S)NC2CCCCC2)cc1 (centres undefined)	-46	.	1.5	.	-116	2.2*
Cc1cc(C)nc(/N=C(\N)Nc2ccc(-c3ccccc3)cc2)n1	-34	3.7*	1.3	-267	-50	1.5
COc1cc(C(CC(=O)Nc2ccc(Cl)cn2)N2Cc3ccccc3C2=O)cc(OC)c1OC (centres undefined)	-7	.	1.1	.	-12	1.1
CC1=C(C)CC(C(=O)Nc2nc(-c3ccc(C)cc3C)c(C)s2)C(C(=O)O)C1 (centres undefined)	-2	1	1	-3	5	0.95
C/C(CC(=O)NC(C)C)=N\NC(=O)COc1cc(C)c(Br)cc1Br	6	2.6*	0.94	-159	-2	1
CCc1ccc(C(C)NC(=S)NC2CCCCC2)cc1 (centres undefined)	8	.	0.92	.	-25	1.2
Cc1ccc(NC(=S)NC(NC(=O)c2ccco2)C(Cl)(Cl)Cl)cc1 (centres undefined)	-10	1	1.1	1	-99	2

Source: PubChem BioAssay (Sanford-Burnham Center for Chemical Genomics)
